Measured values reported in article PMC6399515 (Insect Biochemistry and Molecular Biology, 2016).

Columns and labels:
CYP6P3 [1] = biological target: T1, CYP6P3 (Anopheles gambiae, UniProt Q8T632); test: Reciprocal IC50 of CYP6P3 metabolism of PPF and permethrin; type: biochemical
T1 sequence (Q8T632 1-509): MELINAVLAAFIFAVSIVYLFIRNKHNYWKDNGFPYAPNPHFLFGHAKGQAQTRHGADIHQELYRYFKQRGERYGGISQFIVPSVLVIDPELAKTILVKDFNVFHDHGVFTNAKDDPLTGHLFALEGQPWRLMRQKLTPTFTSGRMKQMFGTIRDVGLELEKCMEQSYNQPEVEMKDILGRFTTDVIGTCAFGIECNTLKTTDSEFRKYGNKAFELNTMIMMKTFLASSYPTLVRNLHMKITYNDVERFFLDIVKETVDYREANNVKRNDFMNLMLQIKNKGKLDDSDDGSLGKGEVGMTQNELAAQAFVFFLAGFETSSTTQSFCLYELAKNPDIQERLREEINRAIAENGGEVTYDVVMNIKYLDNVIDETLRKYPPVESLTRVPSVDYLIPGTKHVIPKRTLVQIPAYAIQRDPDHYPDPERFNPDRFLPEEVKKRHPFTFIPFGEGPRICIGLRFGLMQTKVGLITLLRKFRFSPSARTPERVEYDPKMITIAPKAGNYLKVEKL
T1 sequence (Q86QH5 1-679 partner): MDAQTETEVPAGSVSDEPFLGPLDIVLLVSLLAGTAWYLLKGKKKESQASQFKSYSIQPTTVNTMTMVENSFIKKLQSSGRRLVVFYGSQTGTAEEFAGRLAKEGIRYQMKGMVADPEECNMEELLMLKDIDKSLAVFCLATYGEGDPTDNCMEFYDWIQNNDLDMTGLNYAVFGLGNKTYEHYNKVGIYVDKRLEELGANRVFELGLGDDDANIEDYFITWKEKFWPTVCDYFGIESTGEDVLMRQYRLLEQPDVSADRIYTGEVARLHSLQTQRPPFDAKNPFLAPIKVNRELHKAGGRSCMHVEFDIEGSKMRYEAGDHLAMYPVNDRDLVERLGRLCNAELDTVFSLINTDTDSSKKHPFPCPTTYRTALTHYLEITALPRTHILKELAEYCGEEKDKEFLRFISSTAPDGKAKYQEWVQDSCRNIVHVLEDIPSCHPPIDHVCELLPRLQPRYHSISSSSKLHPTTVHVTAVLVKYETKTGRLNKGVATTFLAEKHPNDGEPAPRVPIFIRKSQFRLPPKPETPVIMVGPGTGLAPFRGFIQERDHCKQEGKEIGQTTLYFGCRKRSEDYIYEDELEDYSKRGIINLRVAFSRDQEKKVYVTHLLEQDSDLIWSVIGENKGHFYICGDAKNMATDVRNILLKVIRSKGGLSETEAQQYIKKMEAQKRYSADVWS
T1 sequence (Q86QH4 1-128 partner): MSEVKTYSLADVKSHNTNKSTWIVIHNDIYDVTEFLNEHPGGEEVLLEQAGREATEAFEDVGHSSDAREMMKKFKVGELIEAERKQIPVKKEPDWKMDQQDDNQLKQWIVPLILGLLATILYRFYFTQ
In short: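 CYP6P3 was expressed with AgCPR in E. coli JM109 membranes, with b5 added at 10:1 b5:P450. Reactions ran at 30 °C for 90 min with shaking: 0.1 μM P450, 1.0 μM b5, 0.2 M Tris-HCl pH 7.4, 0.25 mM MgCl2, NADPH-regenerating system. PPF (0–1.6 mM) or permethrin (0–3.2 mM) was titrated against the other at fixed 20 μM. Substrate loss was read by C18 HPLC at 232 nm, triplicate controls.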

[2] = tested on: all mosquito P450s of the panel apart from CYP6Z2 (CYP6M2, CYP6P2, CYP6P3, CYP6P4, CYP9J5); test: in vitro; settings: Anopheles gambiae
CYP6M2 = CYP6M2 (Anopheles gambiae, UniProt Q7Q449); test: biochemical
CYP6Z2 [3] = biological target: T2, CYP6Z2 (Anopheles gambiae, UniProt A8I285); test: biochemical
T2 sequence (A8I285 1-492): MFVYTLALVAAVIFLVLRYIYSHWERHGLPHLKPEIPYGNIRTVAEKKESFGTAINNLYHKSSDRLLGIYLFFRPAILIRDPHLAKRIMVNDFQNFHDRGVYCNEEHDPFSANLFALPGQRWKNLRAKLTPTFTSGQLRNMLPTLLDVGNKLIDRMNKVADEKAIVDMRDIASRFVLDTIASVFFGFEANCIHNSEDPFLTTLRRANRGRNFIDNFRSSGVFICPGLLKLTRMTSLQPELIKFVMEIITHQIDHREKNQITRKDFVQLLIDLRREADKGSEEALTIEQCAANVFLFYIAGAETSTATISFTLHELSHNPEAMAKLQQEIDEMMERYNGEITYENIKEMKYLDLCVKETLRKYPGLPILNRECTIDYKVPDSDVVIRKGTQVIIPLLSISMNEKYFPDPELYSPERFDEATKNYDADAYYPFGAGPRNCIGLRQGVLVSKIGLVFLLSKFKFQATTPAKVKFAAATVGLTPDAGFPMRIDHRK
T2 sequence (Q86QH5 1-679 partner): T1 sequence (Q86QH5 1-679 partner)
T2 sequence (Q86QH4 1-128 partner): T1 sequence (Q86QH4 1-128 partner)

CYP6P3 [4] = biological target: T1, CYP6P3
CYP6Z2 [5] = biological target: T2, CYP6Z2
[6] = tested on: An. gambiae Kisumu strain; test: Glass tube assay, ovary development of adult females, Kisumu strain; type: in vivo, Anopheles gambiae
In short: (§1)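 Borosilicate glass tubes were coated with PPF at 0.55, 2.75 or 5.5 mg/m2, with an acetone-only tube as control, and used the day they were made. Per concentration, two groups of fifteen 5–7-day-old females (n = 30) were acclimated 60 min, then exposed 3 min. They were held 24 h on 10% sucrose, then five days in the insectary. Ovaries were dissected and scored normal or abnormal.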

[7] = tested on: An. gambiae Tiassalé strain; test: Glass tube assay, ovary development of adult females, Tiassalé strain; type: in vivo, Anopheles gambiae
In short: as §1

CYP6P family and CYP6Z2 = settings: Anopheles gambiae, pH 7.4
[8] = tested on: all mosquito P450s of the panel except CYP6Z2 and CYP6P2 (CYP6M2, CYP6P3, CYP6P4, CYP9J5); test: in vitro; settings: Anopheles gambiae
[9] = category of inhibition of DEF metabolism
[10] = 3 min exposure, half of 5.5 mg/m^2

CYP6M2, sequence (Q7Q449 1-499, one chain of several): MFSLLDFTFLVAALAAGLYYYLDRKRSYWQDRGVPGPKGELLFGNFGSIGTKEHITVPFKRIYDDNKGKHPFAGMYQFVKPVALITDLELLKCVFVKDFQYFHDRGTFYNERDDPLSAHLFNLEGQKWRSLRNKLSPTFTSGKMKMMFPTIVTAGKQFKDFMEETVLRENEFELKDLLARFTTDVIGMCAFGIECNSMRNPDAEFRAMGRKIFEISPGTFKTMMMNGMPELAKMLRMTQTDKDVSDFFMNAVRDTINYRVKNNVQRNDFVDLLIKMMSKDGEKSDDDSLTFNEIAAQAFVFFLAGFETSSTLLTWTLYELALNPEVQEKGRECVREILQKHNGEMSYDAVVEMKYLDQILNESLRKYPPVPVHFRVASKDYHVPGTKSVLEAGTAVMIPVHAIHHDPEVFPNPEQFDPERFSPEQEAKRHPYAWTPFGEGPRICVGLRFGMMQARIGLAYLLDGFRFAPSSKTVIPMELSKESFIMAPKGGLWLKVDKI

`CC1(C)C(C=C(Cl)Cl)C1C(=O)OCc1cccc(Oc2ccccc2)c1` (mixture of isomers) [Permethrin, 3-phenoxybenzyl (1R,S)-cis,trans-3-(2,2-dichlorovinyl)-2,2-dimethylcyclopropanecarboxylate] was tested, and the IC50 (CYP6P3 [1]) was 61.2 µM, the “strength of inhibition relative to PPF” value (mosquito P450s) was 2–3 fold and the IC50 ([2]; pH 7.4, IC50 of DEF activity) was 1 to 10 µM. It also gave an IC50 ([2]; pH 7.4, category of inhibition of DEF activity) of 1 to 10 µM, an IC50 (CYP6M2) of 8.07 µM and an IC50 (CYP6Z2 [3]; IC50 of DEF metabolism) of 13.7 µM. It also gave an IC50 (CYP6Z2 [3]; [9]) of over 10 µM.
For `CCCCOCCOCCOCc1cc2c(cc1CCC)OCO2` [PBO, piperonyl butoxide], the “Inhibition ratio (%): reduction of PPF depletion caused by PBO” value (shortened to “Inhibition ratio (%): reduction”) (CYP6P3 [4]) was 91.3%, the “Inhibition ratio (%): reduction” value (CYP6P5) was 95.4% and the “Inhibition ratio (%): reduction” value (CYP6Z2 [5]) was 87.3%.
`CC(COc1ccc(Oc2ccccc2)cc1)Oc1ccccn1` (centres unmarked) [PPF, pyriproxyfen] was tested, and the IC50 (CYP6P3 [1]) was 92.7 µM, the mosquitoes sterilized ([6]; 3 min exposure to 5.5 mg/m^2) was “completely sterilized” and the mosquitoes sterilized [6, 10] was 76%. For the same compound, the mosquitoes sterilized ([7]; 3 min exposure to 5.5 mg/m^2) was 75%, the “impact on ovary development” value [7, 10] was “no impact” and the “% PPF depletion + PBO” value (CYP6P3 [4]; Anopheles gambiae, pH 7.4) was 8.68 ± 1.74%. The “% PPF depletion + PBO” value (CYP6P5; Anopheles gambiae, pH 7.4) was 2.40 ± 2.01%, the “% PPF depletion −PBO” value (CYP6P5; Anopheles gambiae, pH 7.4) was 39.96 ± 1.04% and the “% PPF depletion + PBO” value (CYP6Z2 [5]; Anopheles gambiae, pH 7.4) was 8.41 ± 1.58%. The “% PPF depletion −PBO” value (CYP6Z2 [5]; Anopheles gambiae, pH 7.4) was 66.26 ± 3.02%, the PPF depletion (CYP6P family and CYP6Z2) was 58–100% and the IC50 ([8]; pH 7.4, IC50 of DEF activity) was over 10 µM. For the same compound, the IC50 ([8]; pH 7.4, category of inhibition of DEF metabolism) was over 10 µM, the IC50 (CYP6M2) was 14.1 µM and the IC50 (CYP6Z2 [3]; IC50 of DEF metabolism) was 2.23 µM. The IC50 (CYP6Z2 [3]; [9]) was 1 to 10 µM.
